Data reported in PMC11384490 (Translational Lung Cancer Research, 2024).

Experiments:
[1] = tested on: orthotopic LLC pulmonary xenografts; assay: Orthotopic pulmonary LLC tumor imaging and boundary analysis; format: in vivo, C57BL/6 mice
Water solubility = format: physicochemical; settings: result in words
[2] = NIRF imaging and biodistribution in NSCLC subcutaneous tumor mouse model; format: in vivo, BALB/c nude mice; settings: mouse, in vivo, iv, 10 nmol
In short: (§1)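 A549 cells in 100 µL PBS were injected subcutaneously into the left armpit of isoflurane-anaesthetised BALB/c nude mice, and tumours were sized by caliper (V=a2bπ/2). At about 100 mm3, mice (n=3) got the test compound (10 nmol) by tail vein. IVIS imaging ran from 1 h to several days, and tumour-to-background ratio was calculated. At 96 h, organs were excised, imaged, and organ-to-muscle fluorescence ratios averaged over 3 mice.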

A549 subcutaneous tumors = assay: as above; format: in vivo, BALB/c nude mice
In short: as §1

[3] = tested on: 4T1 lung metastatic nodules; assay: Imaging of experimental lung metastasis model; format: in vivo, Balb/c mouse; settings: iRGD-ZW800 10 nmol, 4 h vs ICG 100 nmol, 24 h; result in words
In short: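 Balb/c mice received 4T1 cells by tail vein and were observed weekly. After four weeks, the test compound (10 nmol) was given by tail vein. The chest was opened 4 h later and the lungs were imaged with an intraoperative NIRF imager. Control mice got ICG (100 nmol) and were imaged the same way after 24 h.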

SMILES: CC1(C)C(/C=C/C2=C(Oc3ccc(CCC(=O)N[C@H]4CSSC[C@@H](C(=O)O)NC(=O)[C@H](CC(=O)O)NC(=O)[C@@H]5CCCN5C(=O)CNC(=O)[C@H](CCCCN)NC(=O)[C@H](CC(=O)O)NC(=O)CNC(=O)[C@H](CCCNC(=N)N)NC4=O)cc3)C(=C/C=C3/N(CCC[N+](C)(C)C)c4ccc(S(=O)(=O)O)cc4C3(C)C)/CCC2)=[N+](CCC[N+](C)(C)C)c2ccc(S(=O)(=O)O)cc21 [iRGD-ZW800]
- ratio of tumor to lung fluorescence intensity ([1]; 10 nmol tail vein, 24 h, FLI-10B imaging, ImageJ, standard deviation 0.18): 2.2
- tumor background ratios ([1]; lung tumor imaging in C57BL/6J mice, all ratios): greater than 1.5
- water solubility (Water solubility): good water solubility
- water solubility (Water solubility; listed as iRGD fluorescent tracer): highly soluble in water
- tissue to tissue ratio at 96 h [2]: 16.6
- peak tumor-to-background ratio (TBRmax) (A549 subcutaneous tumors; 10 nmol per animal via tail vein, peak 96 h after injection, IVIS imaging, n=3): 4.3±1.04
- Fluorescence intensity ratio Sp/M (spleen/muscle) (A549 subcutaneous tumors; ex vivo organs, 96 h after 10 nmol i.v., AVG of 3 mice, SD 0.19): 0.85
- Fluorescence intensity ratio In/M (intestine/muscle) (A549 subcutaneous tumors; ex vivo organs, 96 h after 10 nmol i.v., AVG of 3 mice, SD 0.58): 1.43
- Fluorescence intensity ratio H/M (heart/muscle) (A549 subcutaneous tumors; ex vivo organs, 96 h after 10 nmol i.v., AVG of 3 mice, SD 0.60): 1.50
- Fluorescence intensity ratio Ki/M (kidney/muscle) (A549 subcutaneous tumors; ex vivo organs, 96 h after 10 nmol i.v., AVG of 3 mice, SD 1.64): 4.57
- Fluorescence intensity ratio St/M (stomach/muscle) (A549 subcutaneous tumors; ex vivo organs, 96 h after 10 nmol i.v., AVG of 3 mice, SD 1.85): 3.67
- Fluorescence intensity ratio Li/M (liver/muscle) (A549 subcutaneous tumors; ex vivo organs, 96 h after 10 nmol i.v., AVG of 3 mice, SD 2.55): 5.28
- Fluorescence intensity ratio L/M (lung/muscle) (A549 subcutaneous tumors; ex vivo organs, 96 h after 10 nmol i.v., AVG of 3 mice, SD 2.67): 5.01
- Fluorescence intensity ratio C/M (colon/muscle) (A549 subcutaneous tumors; ex vivo organs, 96 h after 10 nmol i.v., AVG of 3 mice, SD 3.74): 6.80
- imaging window (A549 subcutaneous tumors; in vivo, 10 nmol tail vein, imaged periodically over 6 days): ≥ 6 days
- detection of metastatic lung nodules compared with ICG [3]: superior ability to detect more nodules
